What all share (conditions): in vivo
Data set [1] has as its system Rattus norvegicus. The data set can be described thus: Distribution (percent dose/g of tissue) of radioactivity 24 hr after intravenous administration of [125I]-labeled compound in rat lung. Format: ADME, organism-based. The method in brief: (§1)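 Radioiodinated ester given IV to adult female Sprague–Dawley rats (200–300 g), 5–50 μCi per animal, 3–5 rats per compound. Rats killed by exsanguination under ether at 24 h. Organs blotted, large ones minced, weighed samples gamma-counted in well scintillation counter (84% efficiency). Value is % administered dose per g tissue, background-corrected; mean with SEM.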

Data set [2] concerns Rattus norvegicus. The data set can be described thus: Distribution (percent dose/g of tissue) of radioactivity 24 hr after intravenous administration of [125I]-labeled compound in rat heart. Format: ADME, organism-based. The method in brief:
as §1

Data set [3] concerns Rattus norvegicus. The data set can be described thus: Distribution (percent dose/g of tissue) of radioactivity 24 hr after intravenous administration of [125I]-labeled compound in rat blood. Format: ADME, organism-based. The method in brief:
as §1

Data set [4] has as its system Rattus norvegicus. The data set can be described thus: Distribution (percent dose/g of tissue) of radioactivity 24 hr after intravenous administration of [125I]-labeled compound in rat adrenal cortex. Format: ADME, organism-based. The method in brief: as §1
Data set [5] concerns Rattus norvegicus. The data set can be described thus: Distribution (percent dose/g of tissue) of radioactivity 24 hr after intravenous administration of [125I]-labeled compound in rat thyroid. Format: ADME, organism-based, Thyroid gland. The method in brief: as §1
The subject of data set [6] is Rattus norvegicus. The data set can be described thus: Distribution (percent dose/g of tissue) of radioactivity 24 hr after intravenous administration of [125I]-labeled compound in rat liver. Format: ADME, organism-based. A digest of the protocol:
as §1

Data set [7] has as its system Rattus norvegicus. The data set can be described thus: Distribution (percent dose/g of tissue) of radioactivity 24 hr after intravenous administration of [125I]-labeled compound in rat plasma. Format: ADME, organism-based. The method in brief: as §1
In data set [8] the test system is Rattus norvegicus. The data set can be described thus: Distribution (percent dose/g of tissue) of radioactivity 24 hr after intravenous administration of [125I]-labeled compound in rat ovary. Format: ADME, organism-based, Female gonad. The method in brief: as §1
Data set [9] has as its system Rattus norvegicus. The data set can be described thus: Distribution (percent dose/g of tissue) of radioactivity 24 hr after intravenous administration of [125I]-labeled compound in rat spleen. Format: ADME, organism-based. A digest of the protocol: as §1
Data set [10] has as its system Rattus norvegicus. The data set can be described thus: Distribution (percent dose/g of tissue) of radioactivity 24 hr after intravenous administration of [125I]-labeled compound to rat blood. Format: ADME, organism-based. The method in brief: as §1
In data set [11] the test system is Rattus norvegicus. The data set can be described thus: Distribution (percent dose/g of tissue) of radioactivity 24 hr after intravenous administration of [125I]-labeled compound to rat spleen. Format: ADME, organism-based. The method in brief:
as §1

The subject of data set [12] is Rattus norvegicus. The data set can be described thus: Distribution (percent dose/g of tissue) of radioactivity 24 hr after intravenous administration of [125I]-labeled compound to rat thyroid. Format: ADME, organism-based, Thyroid gland. The method in brief: as §1

With `CC(C)CCCC(C)C1CCC2C3CC=C4CC(OC(=O)Cc5ccc(I)cc5)CCC4(C)C3CCC12C` (centres undefined), the Activity is 0.65 % dose (g of tissue)-1 in the data set with Rattus norvegicus [1]; 0.33 % dose (g of tissue)-1 with Rattus norvegicus [2]; 1.02 % dose (g of tissue)-1 in the data set on Rattus norvegicus [3]; 3.29 % dose (g of tissue)-1 in the data set with Rattus norvegicus [4]; 27.09 % dose (g of tissue)-1 in the data set with Rattus norvegicus [5]; 1.25 % dose (g of tissue)-1 with Rattus norvegicus [6]. In addition, the Activity in the data set with Rattus norvegicus [7] was 1.88 % dose (g of tissue)-1; in the data set on Rattus norvegicus [8], 2.32 % dose (g of tissue)-1; in the data set on Rattus norvegicus [9], 0.5 % dose (g of tissue)-1.
Consider `CC(C)CCCC(C)C1CCC2C3CC=C4CC(OC(=O)Cc5ccccc5I)CCC4(C)C3CCC12C` (centres undefined), for which the Activity in the data set with Rattus norvegicus [1] is 0.43 % dose (g of tissue)-1; in the data set with Rattus norvegicus [2], 0.15 % dose (g of tissue)-1; in the data set on Rattus norvegicus [3], 0.21 % dose (g of tissue)-1; with Rattus norvegicus [4] it was 9.19 % dose (g of tissue)-1; in the data set with Rattus norvegicus [5], 46.31 % dose (g of tissue)-1; in the data set on Rattus norvegicus [6], 3.99 % dose (g of tissue)-1. Further, the Activity in the data set with Rattus norvegicus [7] is on record as 0.29 % dose (g of tissue)-1; with Rattus norvegicus [8], 5.97 % dose (g of tissue)-1; in the data set with Rattus norvegicus [9] it was 1.31 % dose (g of tissue)-1.
For the molecule `CC(C)CCCC(C)C1CCC2C3CC=C4CC(OC(=O)CCCc5ccc(I)cc5)CCC4(C)C3CCC12C` (centres undefined), the Activity in the data set with Rattus norvegicus [1] is 0.4 % dose (g of tissue)-1; in the data set on Rattus norvegicus [2] it was 0.25 % dose (g of tissue)-1; in the data set on Rattus norvegicus [3], 0.87 % dose (g of tissue)-1; in the data set with Rattus norvegicus [4], 1.94 % dose (g of tissue)-1; in the data set with Rattus norvegicus [5], 30.09 % dose (g of tissue)-1; with Rattus norvegicus [6], 0.36 % dose (g of tissue)-1. Moreover, the values for the Activity with Rattus norvegicus [7], with Rattus norvegicus [8] and in the data set on Rattus norvegicus [9] were 1.51 % dose (g of tissue)-1, 3.23 % dose (g of tissue)-1 and 0.16 % dose (g of tissue)-1, respectively.
Turning to `CC(C)CCCC(C)C1CCC2C3CC=C4CC(OC(=O)c5ccc(I)cc5)CCC4(C)C3CCC12C` (centres undefined), the Activity was 0.94 % dose (g of tissue)-1 in the data set on Rattus norvegicus [1]; 0.2 % dose (g of tissue)-1 in the data set with Rattus norvegicus [10]; 0.11 % dose (g of tissue)-1 with Rattus norvegicus [2]; 3.86 % dose (g of tissue)-1 in the data set on Rattus norvegicus [4]; 6.92 % dose (g of tissue)-1 in the data set with Rattus norvegicus [5]; 3.28 % dose (g of tissue)-1 with Rattus norvegicus [6]. In addition, the results for the Activity in the data set with Rattus norvegicus [7], in the data set on Rattus norvegicus [8] and with Rattus norvegicus [9] were 0.36 % dose (g of tissue)-1, 6.21 % dose (g of tissue)-1 and 1.49 % dose (g of tissue)-1, respectively.
With `CC(C)CCCC(C)C1CCC2C3CC=C4CC(OC(=O)c5ccccc5I)CCC4(C)C3CCC12C` (centres undefined), the Activity in the data set on Rattus norvegicus [1] is 0.94 % dose (g of tissue)-1; in the data set on Rattus norvegicus [2], 0.21 % dose (g of tissue)-1; with Rattus norvegicus [3], 0.44 % dose (g of tissue)-1; in the data set on Rattus norvegicus [4], 14.67 % dose (g of tissue)-1; in the data set on Rattus norvegicus [5], 1.96 % dose (g of tissue)-1; in the data set with Rattus norvegicus [6], 5.18 % dose (g of tissue)-1. Further, the values for the Activity with Rattus norvegicus [7], in the data set with Rattus norvegicus [8] and in the data set with Rattus norvegicus [9] were 0.8 % dose (g of tissue)-1, 13.68 % dose (g of tissue)-1 and 1.89 % dose (g of tissue)-1, respectively.
Turning to `CC(C)CCCC(C)C1CCC2C3CC=C4CC(OC(=O)CCc5ccc(I)cc5)CCC4(C)C3CCC12C` (centres undefined), the Activity in the data set with Rattus norvegicus [1] is on record as 0.5 % dose (g of tissue)-1; in the data set with Rattus norvegicus [2], 0.08 % dose (g of tissue)-1; in the data set on Rattus norvegicus [3], 0.13 % dose (g of tissue)-1; with Rattus norvegicus [4] it was 3.56 % dose (g of tissue)-1; in the data set with Rattus norvegicus [5] it was 67.52 % dose (g of tissue)-1; in the data set on Rattus norvegicus [6] it was 0.42 % dose (g of tissue)-1. The Activity is listed as 0.16 % dose (g of tissue)-1 in the data set with Rattus norvegicus [7], 1.35 % dose (g of tissue)-1 with Rattus norvegicus [8] and 0.51 % dose (g of tissue)-1 in the data set on Rattus norvegicus [9].
Take `CC(C)CCCC(C)C1CCC2C3CC=C4CC(OC(=O)c5cccc(I)c5)CCC4(C)C3CCC12C` (centres undefined): the Activity with Rattus norvegicus [1] is on record as 0.46 % dose (g of tissue)-1; in the data set with Rattus norvegicus [10], 0.3 % dose (g of tissue)-1; with Rattus norvegicus [2] it was 0.16 % dose (g of tissue)-1; in the data set on Rattus norvegicus [4] it was 12.76 % dose (g of tissue)-1; in the data set with Rattus norvegicus [5], 7.3 % dose (g of tissue)-1; with Rattus norvegicus [6], 5.03 % dose (g of tissue)-1. Also, the values for the Activity in the data set on Rattus norvegicus [7], in the data set with Rattus norvegicus [8] and in the data set with Rattus norvegicus [9] were 0.55 % dose (g of tissue)-1, 15.7 % dose (g of tissue)-1 and 1.86 % dose (g of tissue)-1, respectively.
In the case of `CC(C)CCCC(C)C1CCC2C3CC=C4CC(OC(=O)c5cc(I)cc(I)c5I)CCC4(C)C3CCC12C` (centres undefined), the Activity was 0.7 % dose (g of tissue)-1 with Rattus norvegicus [1]; 1.68 % dose (g of tissue)-1 with Rattus norvegicus [11]; 0.57 % dose (g of tissue)-1 with Rattus norvegicus [3]; 9.03 % dose (g of tissue)-1 with Rattus norvegicus [4]; 2.63 % dose (g of tissue)-1 with Rattus norvegicus [12]; 5.11 % dose (g of tissue)-1 with Rattus norvegicus [6]. The Activity with Rattus norvegicus [7] is recorded as 1.02 % dose (g of tissue)-1; in the data set on Rattus norvegicus [8], 16.19 % dose (g of tissue)-1.
Turning to `CC(C)CCCC(C)C1CCC2C3CC=C4CC(OC(=O)c5cc(I)c(I)c(I)c5)CCC4(C)C3CCC12C` (centres undefined), the Activity in the data set on Rattus norvegicus [1] was 0.97 % dose (g of tissue)-1; in the data set on Rattus norvegicus [11], 2.98 % dose (g of tissue)-1; with Rattus norvegicus [2] it was 0.2 % dose (g of tissue)-1; in the data set with Rattus norvegicus [3], 0.54 % dose (g of tissue)-1; in the data set with Rattus norvegicus [4] it was 7.48 % dose (g of tissue)-1; in the data set with Rattus norvegicus [12], 6.06 % dose (g of tissue)-1. Besides, the Activity in the data set with Rattus norvegicus [6] is given as 4.8 % dose (g of tissue)-1; in the data set on Rattus norvegicus [7] it was 1.01 % dose (g of tissue)-1; with Rattus norvegicus [8], 12.53 % dose (g of tissue)-1.
With `CC(C)CCCC(C)C1CCC2C3CC=C4CC(OC(=O)Cc5cccc(I)c5)CCC4(C)C3CCC12C` (centres undefined), the Activity is 0.27 % dose (g of tissue)-1 in the data set on Rattus norvegicus [1]; 0.11 % dose (g of tissue)-1 in the data set on Rattus norvegicus [2]; 0.14 % dose (g of tissue)-1 in the data set with Rattus norvegicus [3]; 3.4 % dose (g of tissue)-1 in the data set with Rattus norvegicus [4]; 32.62 % dose (g of tissue)-1 in the data set on Rattus norvegicus [5]; 2.11 % dose (g of tissue)-1 in the data set on Rattus norvegicus [6]. Besides, the Activity is recorded as 0.24 % dose (g of tissue)-1 in the data set on Rattus norvegicus [7], 5.05 % dose (g of tissue)-1 in the data set on Rattus norvegicus [8] and 0.77 % dose (g of tissue)-1 in the data set on Rattus norvegicus [9].

(Values after ChEMBL document CHEMBL1122065, “Potential organ- or tumor-imaging agents. 22. Acyl-labeled cholesterol esters” (J Med Chem, 1982).)
